According to ChEMBL document CHEMBL1121618, “Thymidine phosphorylase. Substrate specificity for 5-substituted 2'-deoxyuridines” (J Med Chem, 1980):

Assay: Ratio of Vmax to that of dThd (Vmax = 0.14)
Method in brief: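 Continuous UV assay of phosphorolysis by a dThd phosphorylase preparation. Initial rates were followed at each nucleoside's Δλmax, the wavelength of maximal nucleoside/base absorbance difference determined per substrate, and converted using Δεmax. Nucleoside was varied from 60–320 μM in 0.1 M potassium phosphate (pH 6.0) with limiting enzyme at 25.0 °C. Vmax was expressed relative to dThd in the same assay.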

| Compound | Vmax |
| --- | --- |
| O=c1[nH]c(=O)n([C@H]2C[C@H](O)[C@@H](CO)O2)cc1CO | 0.6 |
| O=c1[nH]c(=O)n([C@H]2C[C@H](O)[C@@H](CO)O2)cc1Br | 3.51 |
| O=c1[nH]c(=O)n([C@H]2C[C@H](O)[C@@H](CO)O2)cc1C(F)(F)F | 8.53 |
| CCc1cn([C@H]2C[C@H](O)[C@@H](CO)O2)c(=O)[nH]c1=O | 0.79 |
| O=c1[nH]c(=O)n([C@H]2C[C@H](O)[C@@H](CO)O2)cc1I | 3.85 |
| C=CCc1cn([C@H]2C[C@H](O)[C@@H](CO)O2)c(=O)[nH]c1=O | 0.76 |
| O=Cc1cn([C@H]2C[C@H](O)[C@@H](CO)O2)c(=O)[nH]c1=O | 1.46 |
| O=c1[nH]c(=O)n([C@H]2C[C@H](O)[C@@H](CO)O2)cc1F | 3.42 |
| O=c1ccn([C@H]2C[C@H](O)[C@@H](CO)O2)c(=O)[nH]1 | 0.88 |
| Cc1cn([C@H]2C[C@H](O)[C@@H](CO)O2)c(=O)[nH]c1=O | 1 |
| C/C=C/c1cn([C@H]2C[C@H](O)[C@@H](CO)O2)c(=O)[nH]c1=O | 0.57 |
| N#Cc1cn([C@H]2C[C@H](O)[C@@H](CO)O2)c(=O)[nH]c1=O | 0.74 |
| O=c1[nH]c(=O)n([C@H]2C[C@H](O)[C@@H](CO)O2)cc1Cl | 4.2 |
